Assay results gathered from unrelated publications.
Each line is one published result; the experiments were not run side by side.
Matrix: Caco-2

SMILES | setting | endpoint | value
CN(C)C(=O)c1cc2cnc(Nc3ccc(N4CCNCC4)cn3)nc2n1C1CCCC1 |  | Papp | 1.83 ×10⁻⁶ cm/s
CC(C)NCC(O)COc1cccc2ccccc12 (centres unmarked) |  | Papp B→A | 59.3 ×10⁻⁶ cm/s
C[C@H]1O[C@@H](O[C@H]2[C@@H](O)C[C@H](O[C@H]3[C@@H](O)C[C@H](O[C@H]4CC[C@@]5(C)[C@H](CC[C@@H]6[C@@H]5C[C@@H](O)[C@]5(C)[C@@H](C7=CC(=O)OC7)CC[C@]65O)C4)O[C@@H]3C)O[C@@H]2C)C[C@H](O)[C@@H]1O |  | Papp B→A | 14 ×10⁻⁶ cm/s
O=C(c1cc(Cc2n[nH]c(=O)c3ccccc23)ccc1F)N1CCN(C(=O)C2CC2)CC1 |  | Papp | 7.75 ×10⁻⁶ cm/s
CC(C)(/C=C(\C#N)C(=O)N1CCC[C@@H](n2nc(-c3ccc(Oc4ccccc4)cc3F)c3c(N)ncnc32)C1)N1CCN(C2COC2)CC1 | 1 µM | Papp | 1.7 ×10⁻⁶ cm/s
C[C@@H]1O[C@@H](OC[C@H]2O[C@@H](Oc3c(-c4ccc(O)c(O)c4)oc4cc(O)cc(O)c4c3=O)[C@H](O)[C@@H](O)[C@@H]2O)[C@H](O)[C@H](O)[C@H]1O | 1 mg/mL, pH 7.4 | Papp | 24.5 ×10⁻⁶ cm/s
N#C[C@H](C[C@@H]1CCCNC1=O)NC(=O)[C@H](CC1CC1)NC(=O)c1cc2cccc(Cl)c2[nH]1 |  | Papp | 0.36 ×10⁻⁶ cm/s
O=c1c(O[C@@H]2O[C@H](CO)[C@@H](O)[C@H](O)[C@H]2O)c(-c2ccc(O)c(O)c2)oc2cc(O)cc(O)c12 | 1 mg/mL, pH 7.4 | Papp | 2.05 ×10⁻⁶ cm/s
Cn1c(S)nc2c1c(=O)n(Cc1ccccc1)c(=O)n2C | 10 µM, 2 h | Papp B→A | 30.5 ×10⁻⁶ cm/s
COCCc1ccc(OCC(O)CNC(C)C)cc1 (centres unmarked) |  | Papp | 15 ×10⁻⁶ cm/s
CC[C@H](C)C(=O)N1CCC(NC(=O)Nc2ccc(OC(F)(F)F)c(F)c2)CC1 | 10 µM, 1 h, pH 7.4 | Papp B→A | 16.4 ×10⁻⁶ cm/s
CC(C)NCC(O)COc1cccc2ccccc12 (centres unmarked) | 10 µM, 2 h, pH 7.4 | Papp B→A | 9.99 ×10⁻⁶ cm/s
CO[C@@H](C[C@H]1C(C)=CC[C@@H]2[C@]3(C)C[C@H](O[C@@H]4O[C@@H](C)[C@H](OC(=O)c5cccc(O)c5)[C@@H](O[C@@H]5O[C@H](CO)[C@@H](O)[C@H](O)[C@H]5NC(C)=O)[C@H]4O)[C@@H](O)C(C)(C)[C@H]3CC[C@]21C)[C@H](N)C(=O)O.O=C(O)C(F)(F)F | 5 µM, 1 h | Papp B→A | 0.05 ×10⁻⁶ cm/s
COc1cccc2c(-c3ccccc3)cc(-c3ccc(-c4ccc(C(=O)O)cc4)[nH]3)nc12 |  | Papp B→A | 7.44 ×10⁻⁶ cm/s
Cc1ncsc1-c1ccc(CNC(=O)[C@@H]2C[C@@H](O)CN2C(=O)[C@@H](NC(=O)C2(F)CC2)C(C)(C)C)c(OCCOc2ccc(CN3CCN(c4cc(-c5ccccc5O)nnc4N)CC3)cc2)c1 | 2 h, pH 7.2 | Papp B→A | 3.8 ×10⁻⁶ cm/s
CCn1c(=O)c2c(nc(S)n2C)n(C)c1=O | 10 µM, 2 h | Papp B→A | 7 ×10⁻⁶ cm/s
C[C@H]1O[C@@H](O[C@H]2[C@@H](O)C[C@H](O[C@H]3[C@@H](O)C[C@H](O[C@H]4CC[C@@]5(C)[C@H](CC[C@@H]6[C@@H]5C[C@@H](O)[C@]5(C)[C@@H](C7=CC(=O)OC7)CC[C@]65O)C4)O[C@@H]3C)O[C@@H]2C)C[C@H](O)[C@@H]1O | 10 µM, 2 h, pH 7.4 | Papp B→A | 9.63 ×10⁻⁶ cm/s
